Values after ≈ are worked out from the molar mass of the structure shown. Active and inactive are the calls of the source. The calls are words filed in the database; no cut-off is given here.
Assays:
[1] = molecular target: T1, Transient receptor potential cation channel subfamily A member 1 (Homo sapiens, UniProt O75762); assay: Antagonist activity at human TRPA1 expressed in HEK293 cells assessed as inhibition of Zn2+-induced intracellular calcium flux by FLIPR assay; type: functional, cell-based
T1 sequence (O75762 whole entry): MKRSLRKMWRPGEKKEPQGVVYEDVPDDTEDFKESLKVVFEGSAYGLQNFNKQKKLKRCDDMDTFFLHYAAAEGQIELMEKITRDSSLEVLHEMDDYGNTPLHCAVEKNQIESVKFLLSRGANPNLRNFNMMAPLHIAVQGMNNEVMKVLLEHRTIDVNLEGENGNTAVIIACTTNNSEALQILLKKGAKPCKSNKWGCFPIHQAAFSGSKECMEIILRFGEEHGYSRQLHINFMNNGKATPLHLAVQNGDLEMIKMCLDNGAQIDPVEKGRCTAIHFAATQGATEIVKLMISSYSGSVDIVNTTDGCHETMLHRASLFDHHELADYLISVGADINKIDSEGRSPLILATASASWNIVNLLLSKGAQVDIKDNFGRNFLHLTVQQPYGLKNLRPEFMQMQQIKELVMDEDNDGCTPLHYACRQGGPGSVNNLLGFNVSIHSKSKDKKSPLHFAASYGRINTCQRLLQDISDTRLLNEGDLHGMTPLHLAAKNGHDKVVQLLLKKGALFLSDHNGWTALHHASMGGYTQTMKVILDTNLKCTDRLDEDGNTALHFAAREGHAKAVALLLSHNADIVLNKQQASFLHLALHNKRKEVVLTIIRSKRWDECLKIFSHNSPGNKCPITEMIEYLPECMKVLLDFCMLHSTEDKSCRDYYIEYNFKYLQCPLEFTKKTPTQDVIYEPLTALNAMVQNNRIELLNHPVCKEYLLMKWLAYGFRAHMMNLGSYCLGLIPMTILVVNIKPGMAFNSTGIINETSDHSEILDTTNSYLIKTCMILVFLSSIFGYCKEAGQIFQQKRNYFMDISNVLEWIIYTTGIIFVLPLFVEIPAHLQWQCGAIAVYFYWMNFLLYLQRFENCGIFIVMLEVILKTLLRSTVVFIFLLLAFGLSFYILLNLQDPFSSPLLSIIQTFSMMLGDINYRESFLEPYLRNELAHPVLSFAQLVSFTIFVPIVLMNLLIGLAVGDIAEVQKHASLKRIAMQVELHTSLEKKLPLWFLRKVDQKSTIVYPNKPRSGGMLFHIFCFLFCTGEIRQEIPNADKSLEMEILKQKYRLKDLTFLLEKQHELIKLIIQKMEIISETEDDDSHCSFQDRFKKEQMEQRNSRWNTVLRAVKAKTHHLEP
How it was run: (§1)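 Fluorescence-based TRPA1 antagonist assay with the agonist as the stimulus: Ca2+ for line 1 and Zn2+ for line 2. Results are reported as pIC50. Compounds with pIC50 > 5 were checked by automated electrophysiology on IonWorks to exclude autofluorescence artefacts. The IC50s from the two agonist formats were pooled and treated as one data set.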

[2] = molecular target: T1, Transient receptor potential cation channel subfamily A member 1; assay: Antagonist activity at human TRPA1 expressed in HEK293 cells assessed as inhibition of Ca2+-induced intracellular calcium flux by FLIPR assay; type: functional, cell-based; how it was run: as §1
[3] = Solubility of the compound in phosphate buffer at pH 7.4 by dried DMSO method; type: physicochemical
How it was run: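 Measured by the 'dried DMSO' method in phosphate buffer at pH 7.4. Results are binned as low (<1–5 μM), medium (5–25 μM) or good (>25 μM).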

[4] = Metabolic stability in human microsomes assessed as glutathione adduct formation

For `Cc1noc(C(C)C)c1C(=O)NC1C(=O)c2ccc(Cl)cc2CC1(C)C` (stereo unspecified), the pIC50 [1] was “inactive”.

For `CC(C)C(NC(=O)c1ccccc1)C(=O)c1ccc(S(C)(=O)=O)cc1` (racemic), the pIC50 [1] was “inactive” and the pIC50 [2] was “inactive”.

In the case of `CC(C)C(NC(=O)c1ccccc1)C(=O)c1ccc(C#N)cc1` (racemic), the IC50 [2] is reported as 3980 nM and the solubility kinetic [3] is reported as 150 µM (≈ 46 µg/mL).

For `CC(C)C(NC(=O)c1ccccc1)C(=O)c1ccc(Cl)c(Cl)c1` (racemic), the IC50 [2] was 3980 nM.

`CC(C)C(NC(=O)c1ccc(Cl)cc1F)C(=O)c1ccc(C#N)cc1` (stereo unspecified) gave an IC50 [1] of 3980 nM and an IC50 [2] of 3160 nM.

In the case of `CC(C)C(NC(=O)c1cc2ccccc2n1C)C(=O)c1ccc(C#N)cc1` (stereo unspecified), the IC50 [1] is reported as 1580 nM and the IC50 [2] is reported as 3980 nM.

For `CC(C)C(NC(=O)c1ccccc1)C(=O)c1ccc(Cl)cc1` (racemic), the IC50 [1] was 1260 nM and the IC50 [2] was 2510 nM.

With `CCCCCCCCCC(=O)NC(C(=O)c1ccc(C#N)cc1)C(C)C` (stereo unspecified) the IC50 [1] was 1000 nM and the IC50 [2] was 2000 nM.

`O=C(NC(C(=O)c1ccc(Cl)cc1)C1CC1)c1ccccc1` (stereo unspecified) gave an IC50 [1] of 2000 nM and an IC50 [2] of 2000 nM.

For `CC(C)C(NC(=O)N(C)C(C)(C)C)C(=O)c1ccc(C#N)cc1` (stereo unspecified), the IC50 [2] was 3980 nM.

In the case of `Cc1noc(C(C)C)c1C(=O)NC(C(=O)c1ccc(C#N)cc1)C(C)C` (stereo unspecified), the IC50 [1] is reported as 2000 nM and the IC50 [2] is reported as 1580 nM.

Compound `CC(C)C(NC(=O)c1cc(Cl)ccc1C(F)(F)F)C(=O)c1ccc([N+](=O)[O-])cc1` (stereo unspecified) has an IC50 [1] of 10 nM and a solubility kinetic [3] of under 1 µM.

In the case of `CC(C)C(NC(=O)c1ccccc1)C(=O)c1ccc(F)cc1` (racemic), the IC50 [1] is reported as 7940 nM and the IC50 [2] is reported as 5010 nM.

For `CCCC(NC(=O)c1ccccc1)C(=O)c1ccc(Cl)cc1` (stereo unspecified), the pIC50 [1] was “inactive” and the pIC50 [2] was “inactive”.

With `CC(C)C(NC(=O)c1cc(Cl)ccc1F)C(=O)c1ccc(C#N)cc1` (stereo unspecified) the IC50 [1] was 2000 nM and the pIC50 [2] was “inactive”.

`CC(C)C(NC(=O)c1ccc(Cl)cc1Cl)C(=O)c1ccc(C#N)cc1` (stereo unspecified) showed an IC50 [1] of 2510 nM and an IC50 [2] of 5010 nM.

With `CC(C)(C)C(NC(=O)c1ccccc1)C(=O)c1ccc(Cl)cc1` (stereo unspecified) the IC50 [1] was 398 nM and the IC50 [2] was 1000 nM.

In the case of `C=CCN(CC=C)c1ccc(C(=O)C(NC(=O)c2ccccc2)C(C)C)cc1` (racemic), the pIC50 [1] is reported as under 4.5 and the pIC50 [2] is reported as “inactive”.

`CC(C)C(NC(=O)c1cc(C(F)(F)F)ccc1Cl)C(=O)c1ccc(C#N)cc1` (stereo unspecified) gave an IC50 [1] of 316 nM and an IC50 [2] of 398 nM.

`Cc1noc(C(C)C)c1C(=O)NC(C(=O)c1ccc(C#N)c(F)c1)C(C)(C)C` (stereo unspecified) gave an IC50 [1] of 200 nM and a solubility kinetic [3] of 80 µM (≈ 30.8 µg/mL).

With `CC(C)C(NC(=O)c1ccccc1)C(=O)c1ccc([N+](=O)[O-])cc1` (racemic) the IC50 [1] was 251 nM and the IC50 [2] was 316 nM.

Work on `CC(C)C(NC(=O)c1ccccc1)C(=O)c1ccc(Cl)cc1` (single isomer, unassigned; isomer 1) yielded an IC50 [1] of 398 nM and an IC50 [2] of 1000 nM.

`CC(C)C(NC(=O)NC(C)(C)C)C(=O)c1ccc(Cl)cc1` (stereo unspecified) gave an IC50 [1] of 2510 nM and an IC50 [2] of 2000 nM.

With `CC(C)C(NC(=O)c1ccccc1C(F)(F)F)C(=O)c1ccc(C#N)cc1` (stereo unspecified) the IC50 [1] was 5010 nM and the IC50 [2] was 3160 nM.

Work on `CC(C)C(NC(=O)OC(C)(C)C)C(=O)c1ccc(C#N)cc1` (stereo unspecified) yielded an IC50 [1] of 2510 nM and an IC50 [2] of 6310 nM.

`CC(C)C(NC(=O)c1cnoc1C(C)(C)C)C(=O)c1ccc(C#N)cc1` (stereo unspecified) gave an IC50 [1] of 501 nM and an IC50 [2] of 1000 nM.

For `CC(C)C(NC(=O)c1ccccc1)C(=O)c1ccc(N)cc1` (racemic), the pIC50 [1] was “inactive” and the pIC50 [2] was “inactive”.

Work on `CC(C)C(NC(=O)c1cnn(C(C)(C)C)c1C(F)(F)F)C(=O)c1ccc2nonc2c1` (stereo unspecified) yielded an IC50 [1] of 398 nM.

In the case of `O=C(NC1(C(=O)c2ccc(Cl)cc2)CCC1)c1ccccc1`, the pIC50 [1] is reported as “inactive” and the pIC50 [2] is reported as “inactive”.

In the case of `CC(C)C(C)(NC(=O)c1ccccc1)C(=O)c1ccc(Cl)cc1` (stereo unspecified), the pIC50 [1] is reported as “inactive” and the IC50 [2] is reported as 3160 nM.

With `CC(C)C(NC(=O)c1ccccc1)C(=O)c1ccc(Br)cc1` (racemic) the IC50 [1] was 1260 nM and the IC50 [2] was 7940 nM.

For `CC(C)C(NC(=O)c1ccccc1)C(=O)c1ccccc1` (racemic), the pIC50 [1] was under 4.5 and the pIC50 [2] was “inactive”.

In the case of `CC(C)C(NC(=O)c1ccccc1)C(=O)c1cccc(Cl)c1` (racemic), the pIC50 [1] is reported as under 4.5 and the pIC50 [2] is reported as “inactive”.

`CC(C)C(NC(=O)N(C)C(C)(C)C)C(=O)c1ccc(Cl)cc1` (stereo unspecified) showed an IC50 [1] of 631 nM and an IC50 [2] of 251 nM.

For `CC(C)C(NC(=O)N1CCc2ccccc2C1)C(=O)c1ccc(C#N)cc1` (stereo unspecified), the IC50 [1] was 5010 nM, the Stability [4] was “Unstable” and the IC50 [2] was 5010 nM.

For `CC(C)C(NC(=O)Nc1ccc(F)cc1)C(=O)c1ccc(C#N)cc1` (stereo unspecified), the pIC50 [1] was “inactive” and the pIC50 [2] was “inactive”.

With `CC(C)C(NC(=O)OC(C)(C)C)C(=O)c1ccc(Cl)cc1` (stereo unspecified) the IC50 [1] was 794 nM and the IC50 [2] was 1000 nM.

For `Cc1noc(-c2ccccc2)c1C(=O)NC(C(=O)c1ccc(C#N)cc1)C(C)C` (stereo unspecified), the IC50 [1] was 3980 nM and the IC50 [2] was 7940 nM.

With `CC(C)C(NC(=O)c1ccccc1)C(=O)c1ccc(Cl)cc1` (single isomer, unassigned; isomer 2) the pIC50 [1] was “inactive” and the pIC50 [2] was “inactive”.

With `CC(C)C(NC(=O)c1ccc(Cl)cc1)C(=O)c1ccc(C#N)cc1` (stereo unspecified) the IC50 [2] was 398 nM.

`CC(C)C(NC(=O)OC(C)(C)C)C(=O)c1ccc(Cl)cn1` (stereo unspecified) gave an IC50 [1] of 15800 nM and an IC50 [2] of 5010 nM.

With `CC(C)C(NC(=O)OC(C)(C)C)C(=O)c1ccc(C#N)c(F)c1` (stereo unspecified) the IC50 [1] was 2000 nM and the IC50 [2] was 1260 nM.

With `CC(C)C(NC(=O)NCc1ccccc1)C(=O)c1ccc(C#N)cc1` (stereo unspecified) the pIC50 [1] was “inactive” and the pIC50 [2] was “inactive”.

In the case of `O=C(CNC(=O)c1ccccc1)c1ccc(Cl)cc1`, the pIC50 [1] is reported as “inactive” and the pIC50 [2] is reported as “inactive”.

`COc1ccc(C(=O)NC(C(=O)c2ccc(C#N)cc2)C(C)C)cc1` (stereo unspecified) showed an IC50 [1] of 6310 nM and an IC50 [2] of 12600 nM.
